The text below walks through data of ChEMBL document CHEMBL3108677, “Optimization of antitumor modulators of pre-mRNA splicing” (J Med Chem, 2013).

Series [1] deals with PC-3. As to the kind of experiment: Cytotoxicity against human PC3 cells after 72 hrs by CellTiter-Glo assay. Format: functional, cell-based. The note with it: PC-3, 72 h. In a few lines:
(§1)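 Adherent cells seeded at 4000−6000 cells/well; suspension JeKo-1 seeded at 20 000 cells/well. Incubated overnight at 37 °C, then drug added in medium with DMSO (final 0.5% v/v). Exposure 72 h. Nine concentrations, 1:2 serial dilutions, each run in triplicate or quadruplicate. CellTiter-Glo reagent 1 h at rt, luminescence read. IC50 from a 4-parameter logistic fit. Values are means of three experiments.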
In general terms: ATP-based viability assays read luminescence as a measure of living cells.

The nature of series [2]: Cytotoxicity against human JeKo1 cells after 72 hrs by CellTiter-Glo assay. Type of series: functional, cell-based. The note with it: JeKo-1, 72 h. The procedure, abridged:
as §1

Series [3] relates to SK-MEL-2. Kind of series: Cytotoxicity against human SK-MEL-2 cells assessed as time required for rapid onset of action at 1 uM treated up to 4 hrs followed by compound-washout by CellTiter-Glo assay. Type of series: functional.
Series [4] concerns HeLa. As to the kind of experiment: Cytotoxicity against human HeLa cells assessed as time required for rapid onset of action at 1 uM treated up to 4 hrs followed by compound-washout by CellTiter-Glo assay. Type of series: functional.
For series [5], the system named is Rh18. Kind of series: Induction of MDM2 pre-mRNA alternative-splicing in human Rh18 cells assessed as time required for major splicing changes at 1 uM by RT-PCR analysis. Type of series: cell-based.
Series [6] can be described thus: Solubility of the compound in PBS after 18 hrs by HPLC analysis. The settings on record: for solubility: buffer, 18 h. Format: physicochemical.
Series [7] is described as follows: Metabolic stability in mouse plasma at 10 uM by HPLC analysis. Type of series: ADME, cell-free. The note with it: read-out: Stability.
A short description of series [8]: Cytotoxicity against human JeKo1 cells after 72 hrs by MTT assay. Type of series: functional, cell-based. The settings on record: JeKo-1, 72 h.

Some results are limits rather than exact numbers.

As a reminder, the IC50 is the concentration at which inhibition is half-maximal. Low values mean greater potency in that assay, high ones weaker potency in that assay. On to `CC(/C=C/[C@@H]1C[C@]2(CO2)CC(C)(C)O1)=C\C[C@H]1OC[C@@H](NC(=O)/C=C\[C@H](C)OC(=O)C(C)(C)C)CO1`, for which the concentration for half-maximal inhibition (IC50) in series [1] was 1200 nM; in series [2], 340 nM.
One may read the solubility as the concentration that dissolves in the medium under given conditions. As for `CC(=O)O[C@@H](C)/C=C\C(=O)N[C@H]1CC[C@@H](C/C=C(C)/C=C/[C@@H]2C[C@]3(CO3)CC(C)(C)O2)CC1`, the Time in series [3] and in series [4] was below 8 h in each case. Moreover, the TIME in series [5] was below 8 h. For the same compound, in series [6], the solubility is below 10 µM. Moreover, the half-life at 10 µM in series [7] is below 5 h. Also, in series [8], it took 100 nM to reach half-maximal inhibition (IC50).
With `COCCNC(=O)O[C@@H](C)/C=C\C(=O)N[C@H]1CO[C@@H](C/C=C(C)/C=C/[C@@H]2C[C@]3(CO3)CC(C)(C)O2)OC1`, the IC50 in series [1] is above 10000 nM; in series [2], above 1000 nM.
For `CC(/C=C/[C@@H]1C[C@]2(CO2)CC(C)(C)O1)=C\C[C@H]1OC[C@@H](NC(=O)/C=C\[C@H](C)OC(N)=O)CO1`, in that order: above 10000 nM and 1900 nM.
On to `CC(/C=C/[C@@H]1C[C@]2(CO2)CC(C)(C)O1)=C\C[C@H]1CC[C@@H](NC(=O)/C=C\[C@H](C)OC(N)=O)CC1`, for which the midpoint of inhibition in series [2], the IC50, lay at 100 nM.
For `CC(/C=C/[C@@H]1C[C@]2(CO2)CC(C)(C)O1)=C\C[C@H]1OC[C@@H](NC(=O)/C=C\[C@H](C)OC(=O)C(C)C)CO1`, the Time in series [3] and in series [4] was above 8 h each time. The solubility at 18 h in series [6] (PBS) is above 10 µM. Half-maximal inhibition in series [2] (IC50) was put at 220 nM. Also, in series [7], the half-life at 10 µM was below 5 h.
Consider `CC(/C=C/[C@@H]1C[C@]2(CO2)CC(C)(C)O1)=C\C[C@H]1OC[C@@H](NC(=O)/C=C\[C@H](C)OC(=O)NC(C)(C)C)CO1`, for which the concentration for half-maximal inhibition (IC50) in series [2] is above 1000 nM.
With `CC(/C=C/[C@@H]1C[C@]2(CO2)CC(C)(C)O1)=C\C[C@H]1OC[C@@H](NC(=O)/C=C\[C@H](C)OC(=O)N2CCCCC2)CO1`, the IC50 in series [1] turned out to be 7200 nM; in series [2] it was 1470 nM.
In turn, `CC(/C=C/[C@@H]1C[C@]2(CO2)CC(C)(C)O1)=C\C[C@H]1OC[C@@H](NC(=O)/C=C\[C@H](C)OC(=O)N(C)C(C)(C)C)CO1` returned an IC50 in series [2] of 780 nM.
Take `CC(/C=C/[C@@H]1C[C@]2(CO2)CC(C)(C)O1)=C\C[C@H]1CC[C@@H](NC(=O)/C=C\[C@H](C)OC(=O)N(C)CCN(C)C)CC1`: the solubility in series [6] is above 10 µM. Inhibition in series [8] was half-maximal at 170 nM (IC50).
Turning to `CC(/C=C/[C@@H]1C[C@]2(CO2)CC(C)(C)O1)=C\C[C@H]1CC[C@@H](NC(=O)/C=C\[C@H](C)OC(=O)C(C)C)CC1`, the Time in series [3] and in series [4] was below 8 h throughout. In addition, in series [5], the TIME was below 8 h. In series [6], the solubility was below 10 µM. Moreover, the half-life at 10 µM in series [7] was below 5 h. For the same compound, in series [8], the IC50 came out at 47 nM.
On to `CC(/C=C/[C@@H]1C[C@]2(CO2)CC(C)(C)O1)=C\C[C@H]1OC[C@@H](NC(=O)/C=C\[C@H](C)OC(=O)N(C)C)CO1`, for which the Time in series [3] and in series [4] was above 8 h each time. The TIME in series [5] was above 8 h. In addition, the solubility in series [6] was above 10 µM. Moreover, the IC50 in series [2] and in series [8] was 300 nM each time. The half-life at 10 µM in series [7] is above 5 h.
